The values below come from ChEMBL document CHEMBL1130205, “Potent noncovalent thrombin inhibitors that utilize the unique amino acid D-dicyclohexylalanine in the P3 position. Implications on oral bioavailability and antithrombotic efficacy” (J Med Chem, 1997).

Each structure is given as a SMILES string.

Data set [1] has as its system Rattus norvegicus. Put plainly: AUC (Area under curve) was determined after intravenous administration at a dose 2 mg/kg in rat. To be noted: in vivo. On the set-up: dose 2 mg/kg, route intravenous. The class given is ADME, organism-based, Plasma.
Data set [2] relates to Rattus norvegicus. The experiment in a line: AUC (Area under curve) was determined after peroral administration at a dose 10 mg/kg in rat. In kind it is ADME, organism-based, Plasma. On the set-up: dose 10 mg/kg, route oral. The following applies: in vivo, po.
The nature of data set [3]: The plasma clearance in rat. In kind it is ADME, organism-based. The following applies: read-out: CI. The essentials: (§1)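 Cannulated rats (carotid artery; jugular vein for iv group) dosed 2 mg/kg iv (saline or 30% propylene glycol/saline) or 10 mg/kg po (0.1% methocel suspension). Blood sampled 1-360 min (iv) or 15-360 min (po), centrifuged, plasma extracted with acetonitrile and quantified by thrombin enzyme activity assay.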

The nature of data set [4]: The fraction of free compound available in plasma of human. To be noted: read-out: Funbound_plasma. In kind it is ADME, cell-free.
A short description of data set [5]: The fraction of free compound available in plasma of rat. The class given is ADME, cell-free. To be noted: read-out: Funbound_plasma.
Data set [6] can be described thus: Bioavailability in rat. In kind it is ADME, organism-based. To be noted: in vivo. A digest of the protocol:
as §1

Data set [7] can be described thus: The half life period in rat. The following applies: in vivo. In kind it is ADME, organism-based. A digest of the protocol: as §1
For the next data set, the target named is Coagulation factor X (Homo sapiens, UniProt P00742). The experiment in a line: Inhibitory activity against human serine protease Coagulation factor X (1.7*10e6*).
A further data set deals with Plasma kallikrein (Homo sapiens, UniProt P03952). The experiment in a line: Inhibitory activity against human serine protease (plasma Kallikrein) (89000*).
In a further data set the target is Plasminogen (Homo sapiens, UniProt P00747). The experiment in a line: Inhibitory activity against human serine protease (plasmin) (3.0*10e6).
For data set [8], the species on record is Rattus norvegicus. Put plainly: (§2) Number of occlusions was reported. In kind it is functional. The essentials: (§3)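 Rat carotid artery FeCl3-induced thrombosis: inhibitor infused iv at 6 µg/kg/min for 120 min before FeCl3 insult (vehicle saline or 30% propylene glycol/saline); occlusions counted; plasma drug level at end of experiment. 2X APTT = plasma concentration (µM) doubling activated partial thromboplastin time, determined in rat plasma.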

The target of the next data set is Prothrombin (Homo sapiens, UniProt P00734). Put plainly: Inhibitory activity against human thrombin.
The target in data set [9] is Tissue-type plasminogen activator (Homo sapiens, UniProt P00750). The experiment in a line: Inhibitory activity against human serine protease (TPA) (2.5*10e6*).
The target of data set [10] is T1, Serine protease 1 (Homo sapiens, UniProt P07477). The experiment in a line: Inhibitory activity against human serine protease (Trypsin)(2143*).
Data set [11] in a line: (§4) log P values were determined by the standard partition method using octanol/pH 7.4 phosphate buffer. In kind it is physicochemical. The essentials: (§5)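 Octanol/pH 7.4 phosphate buffer standard partition method.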
Data set [12] in a line: as §2. In kind it is ADME. The essentials:
as §3

The target of data set [13] is T1, Serine protease 1. Put plainly: Inhibitory activity against human trypsin.
A short description of data set [14]: Partition coefficient (logP). In kind it is physicochemical. The following applies: octanol/water. A digest of the protocol:
as §5

Data set [15] deals with Canis familiaris. Put plainly: AUC (Area under curve) was determined after intravenous administration at a dose 1 mg/kg in dog. The class given is ADME, organism-based, Canis lupus familiaris, Plasma. On the set-up: dose 1 mg/kg, route intravenous. To be noted: in vivo. A digest of the protocol: (§6)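 Two fasted male beagle dogs (10-12 kg), crossover design. Oral 5 mg/kg as 1% methocel suspension, blood from jugular vein at 0-480 min; iv 1 mg/kg bolus in 20% PEG/saline, blood at 0-480 min. Plasma frozen at -20 °C and assayed by HPLC.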

The test system of data set [16] is Canis familiaris. Put plainly: AUC (Area under curve) was determined after peroral administration at a dose 5 mg/kg in dog. The class given is ADME, organism-based, Canis lupus familiaris, Plasma. Details: dose 5 mg/kg, route oral. The following applies: in vivo, po. The essentials: as §6
Data set [17] can be described thus: The plasma clearance in dog. The following applies: read-out: CI. In kind it is ADME, organism-based, Canis lupus familiaris. The essentials: as §6
Data set [18] can be described thus: Bioavailability in dog. The class given is ADME, organism-based, Canis lupus familiaris. The following applies: in vivo. A digest of the protocol: as §6
Data set [19] can be described thus: The half life period by intravenous administration in dog. To be noted: in vivo. The class given is ADME, organism-based, Canis lupus familiaris. The essentials: as §6
The nature of data set [20]: The half life period by peroral administration in dog. In kind it is ADME, organism-based, Canis lupus familiaris. To be noted: in vivo, po. The essentials: as §6
Data set [21] in a line: as §4. In kind it is physicochemical. The essentials:
as §5
The source holds these as a separate data set.

The test system of data set [22] is Rattus norvegicus. Put plainly: Concentration required to double the activated partial thromboplastin time (2X APTT) in FeCl3 induced thrombosis in rat carotid artery at 6 micro g/kg/min dose by intravenous administration. The class given is functional. A digest of the protocol: as §3

T1 sequence (P07477 whole entry): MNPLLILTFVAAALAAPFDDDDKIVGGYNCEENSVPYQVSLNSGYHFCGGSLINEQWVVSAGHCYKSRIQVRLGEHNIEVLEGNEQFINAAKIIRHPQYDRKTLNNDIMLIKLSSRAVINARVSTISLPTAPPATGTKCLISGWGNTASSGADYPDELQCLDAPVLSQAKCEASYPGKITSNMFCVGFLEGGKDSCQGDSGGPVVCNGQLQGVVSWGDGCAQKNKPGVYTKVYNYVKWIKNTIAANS
Sequence of Tissue-type plasminogen activator (P00750 whole entry): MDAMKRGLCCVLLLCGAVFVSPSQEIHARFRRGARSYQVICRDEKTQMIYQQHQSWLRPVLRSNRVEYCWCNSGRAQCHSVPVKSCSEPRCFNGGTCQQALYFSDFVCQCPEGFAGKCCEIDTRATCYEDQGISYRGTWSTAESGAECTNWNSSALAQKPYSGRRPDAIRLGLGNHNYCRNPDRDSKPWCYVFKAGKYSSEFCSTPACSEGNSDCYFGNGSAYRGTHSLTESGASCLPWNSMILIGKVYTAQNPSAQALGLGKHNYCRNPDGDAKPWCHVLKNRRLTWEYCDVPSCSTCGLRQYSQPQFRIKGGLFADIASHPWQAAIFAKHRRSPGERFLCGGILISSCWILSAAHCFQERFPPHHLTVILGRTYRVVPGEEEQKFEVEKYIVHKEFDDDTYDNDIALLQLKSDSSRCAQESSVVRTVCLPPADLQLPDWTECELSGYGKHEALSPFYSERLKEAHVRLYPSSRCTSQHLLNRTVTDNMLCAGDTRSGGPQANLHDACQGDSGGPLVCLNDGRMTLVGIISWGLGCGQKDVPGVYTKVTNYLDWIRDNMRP
Sequence of Plasminogen (P00747 97-580 limits assumed): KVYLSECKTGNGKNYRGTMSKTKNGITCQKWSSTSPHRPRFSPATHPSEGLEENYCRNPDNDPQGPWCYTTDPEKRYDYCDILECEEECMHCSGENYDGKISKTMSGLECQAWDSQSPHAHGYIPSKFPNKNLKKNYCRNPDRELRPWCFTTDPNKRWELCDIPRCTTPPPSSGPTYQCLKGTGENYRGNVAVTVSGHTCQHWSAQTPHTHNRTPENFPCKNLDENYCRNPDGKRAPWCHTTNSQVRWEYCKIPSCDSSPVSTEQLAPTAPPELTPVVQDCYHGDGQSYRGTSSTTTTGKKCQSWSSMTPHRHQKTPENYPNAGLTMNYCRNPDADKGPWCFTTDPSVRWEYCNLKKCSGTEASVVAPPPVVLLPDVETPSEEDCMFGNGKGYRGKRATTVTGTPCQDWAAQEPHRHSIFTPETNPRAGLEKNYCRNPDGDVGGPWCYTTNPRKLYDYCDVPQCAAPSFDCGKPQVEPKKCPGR
Sequence of Plasminogen (P00747 581-810 limits assumed): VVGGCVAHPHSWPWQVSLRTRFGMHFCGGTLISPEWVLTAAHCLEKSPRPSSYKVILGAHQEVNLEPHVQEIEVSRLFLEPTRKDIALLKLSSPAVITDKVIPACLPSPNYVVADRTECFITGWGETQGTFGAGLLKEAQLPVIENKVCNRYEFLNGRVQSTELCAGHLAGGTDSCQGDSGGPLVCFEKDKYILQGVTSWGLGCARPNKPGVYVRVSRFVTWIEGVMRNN
Sequence of Coagulation factor X (P00742 41-179 limits assumed): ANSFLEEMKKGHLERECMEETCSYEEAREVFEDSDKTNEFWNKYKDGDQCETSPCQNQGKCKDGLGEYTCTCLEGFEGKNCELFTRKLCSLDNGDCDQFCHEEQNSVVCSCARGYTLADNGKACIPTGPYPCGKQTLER
Sequence of Coagulation factor X (P00742 235-488 limits assumed): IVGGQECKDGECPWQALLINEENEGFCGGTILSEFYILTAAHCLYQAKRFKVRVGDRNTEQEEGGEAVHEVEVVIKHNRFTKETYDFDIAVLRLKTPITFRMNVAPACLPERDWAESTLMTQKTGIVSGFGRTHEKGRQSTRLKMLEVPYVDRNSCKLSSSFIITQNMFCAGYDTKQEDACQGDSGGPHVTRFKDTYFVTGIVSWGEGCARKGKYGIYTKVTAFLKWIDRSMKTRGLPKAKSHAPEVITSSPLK
Sequence of Plasma kallikrein (P03952 20-390 limits assumed): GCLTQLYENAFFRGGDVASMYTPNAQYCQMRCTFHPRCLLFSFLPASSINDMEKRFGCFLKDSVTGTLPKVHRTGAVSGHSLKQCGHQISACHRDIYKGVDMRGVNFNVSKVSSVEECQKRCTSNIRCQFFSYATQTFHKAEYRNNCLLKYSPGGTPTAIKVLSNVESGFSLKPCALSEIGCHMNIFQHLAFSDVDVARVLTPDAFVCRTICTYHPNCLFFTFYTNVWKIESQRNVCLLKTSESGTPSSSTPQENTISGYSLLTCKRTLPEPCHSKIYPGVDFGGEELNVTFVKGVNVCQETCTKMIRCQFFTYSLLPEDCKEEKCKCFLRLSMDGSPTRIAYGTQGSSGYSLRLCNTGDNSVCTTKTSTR
Sequence of Plasma kallikrein (P03952 391-638 limits assumed): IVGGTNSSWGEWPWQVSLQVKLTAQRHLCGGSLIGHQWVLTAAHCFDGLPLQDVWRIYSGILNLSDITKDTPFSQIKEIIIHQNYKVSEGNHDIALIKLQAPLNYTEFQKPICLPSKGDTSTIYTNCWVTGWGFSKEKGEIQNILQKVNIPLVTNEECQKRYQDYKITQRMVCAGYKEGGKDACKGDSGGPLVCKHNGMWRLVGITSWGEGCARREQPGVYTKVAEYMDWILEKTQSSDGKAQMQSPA

With `NC1CCC(CNC(=O)[C@@H]2CCCN2C(=O)[C@H](N)C(C2CCCCC2)C2CCCCC2)CC1` (some centres not stated), the values for the AUC with Rattus norvegicus [1] and in the data set with Rattus norvegicus [2] were 3.3 µM·h and 0.36 µM·h, respectively. The clearance in data set [3] was found to be 6 mL/min/kg. Also, the fraction unbound in data set [4] was 0.02; in [5] it was 0.06. Besides, the bioavailability in data set [6] came out at 2%. This compound had a half-life in data set [7] of 0.2 h. Besides, the Ki came out at 95000 nM on Coagulation factor X; 5000 nM on Plasma kallikrein; 165000 nM on Plasminogen; 0.056 nM on Prothrombin; 137000 nM in data set [9]; 120 nM on Serine protease 1 [10]. The compound further yielded a No. of occlusions in the data set filed under Rattus norvegicus [8] of 1. The logD in [11] is 0.794.
As to `CC1CNc2c(cccc2S(=O)(=O)N[C@@H](CCCNC(=N)N)C(=O)N2CCC(C)C[C@@H]2C(=O)O)C1` (single isomer, unassigned) [ARGATROBAN], the No. of occlusions in data set [12] is given as 0.
Compound `NC1CCC(CNC(=O)[C@@H]2CCCN2C(=O)[C@H](N)C(c2ccccc2)c2ccccc2)CC1` (some centres not stated) showed a Ki at Serine protease 1 [13] of 94 nM. Further, the logP in [14] was -0.539.
In the case of `NC1CCC(CNC(=O)[C@@H]2CCCN2C(=O)[C@@H](N)C(C2CCCCC2)C2CCCCC2)CC1` (some centres not stated), on Prothrombin, the Ki came out at 440 nM.
On to `CC(C)(C)OC(=O)N[C@@H](C(=O)N1CCC[C@H]1C(=O)NCC1CCC(N)CC1)C(C1CCCCC1)C1CCCCC1` (some centres not stated), for which the AUC was 90 µM·h in the data set with Canis familiaris [15], 3.34 µM·h with Rattus norvegicus [1], 6.86 µM·h in the data set on Rattus norvegicus [2] and 45.3 µM·h in the data set on Canis familiaris [16]. For the same compound, the clearance is 6.06 mL/min/kg in [17] and 17.9 mL/min/kg in data set [3]. Besides, the bioavailability in data set [18] was 90%; in data set [6], 41%. In [5], the fraction unbound is less than 0.01. In addition, the half-life in data set [19] is 3.27 h; in [20], 7.13 h; in [7] it was 4.15 h. In addition, the logD in data set [21] and in data set [11] was greater than 3.09 throughout. In the data set listed under Rattus norvegicus [8], the No. of occlusions was 4. Besides, in the data set on Rattus norvegicus [22], the Concentration was found to be 2.7 µM. The compound also gave a Ki on Prothrombin of 0.1 nM.
The compound `CC(C)(C)OC(=O)N[C@H](C(=O)N1CCC[C@H]1C(=O)NCC1CCC(N)CC1)C(C1CCCCC1)C1CCCCC1` (some centres not stated) showed a Ki at Prothrombin of 3000 nM.
